Data from ChEMBL document CHEMBL4477181, “Bioactive Octahydroxylated C21 Steroids from the Root Bark of Lycium chinense” (2016).
The source made the active and inactive calls. The rule behind the calls is not given here.

What was measured:
CHO [1] = assay: Induction of autophagy in CHO cells expressing GFP-LC3 assessed as GFP-LC3-2 accumulation at 20 uM measured after 8 hrs by flow cytometry relative to control; type: functional, Cricetulus griseus
Summary of the method: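 CHO cells stably expressing GFP-LC3 (clones selected in 1 mg/mL G418) were kept in DMEM with 10% FBS and 800 μg/mL G418, seeded in 24-well plates and grown overnight. They were treated in triplicate for 8 h, with untreated cells as blank and 20 μM curcumin as positive control. Cells were trypsinized, washed with PBS then 0.1% saponin/PBS, and fluorescence at 488 nm was read by flow cytometry (>15,000 events).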

CHO [2] = assay: Induction of autophagy in CHO cells expressing GFP-LC3 assessed as GFP-LC3-2 accumulation at 25 uM measured after 8 hrs in presence of bafilomycin A1 by flow cytometry; type: functional, cell-based; conditions: Cricetulus griseus
Summary of the method: (§1)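 CHO cells stably expressing GFP-LC3 (selected in 1 mg/mL G418, maintained in DMEM/10% FBS with 800 μg/mL G418) were grown overnight. They were then treated in triplicate at 10, 25 or 50 μM for 8 h, with 20 μM curcumin as the positive control, alone or with 0.1 μM bafilomycin A1. Cells were trypsinised, washed, saponin-permeabilised, and fluorescence at 488 nm read by flow cytometry (>15,000 events).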

CHO [3] = assay: Induction of autophagy in CHO cells expressing GFP-LC3 assessed as GFP-LC3-2 accumulation at 25 uM measured after 8 hrs by flow cytometry; type: functional, Cricetulus griseus; summary of the method: as §1
MIN6 [4] = assay: Protective activity against palmitic acid-induced injury in mouse MIN6 cells assessed as increase in cell proliferation at 5 uM measured after 24 hrs by CCK8 assay; type: functional
Summary of the method: (§2)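 Mouse MIN6 β-cells were kept in DMEM (25 mM glucose, 50 μM β-mercaptoethanol, 10% FBS) and grown 24 h on poly-L-lysine to 80–90% confluency. They were then exposed 24 h in serum-free DMEM to 0.4 mM palmitic acid (final) plus compound in 0.1% DMSO (final); liraglutide was the reference. Read-out was CCK-8 absorbance at 450 nm, blank-corrected. Proliferation (%) = (OD sample − OD model)/OD model × 100.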

MIN6 [5] = assay: Protective activity against palmitic acid-induced injury in mouse MIN6 cells assessed as increase in cell proliferation measured after 24 hrs by CCK8 assay; type: functional, cell-based; summary of the method: as §2
MIN6 [6] = assay: Protective activity against palmitic acid-induced injury in mouse MIN6 cells assessed as increase in cell proliferation at 1 uM measured after 24 hrs by CCK8 assay; type: functional; summary of the method: as §2
MIN6 [7] = assay: Protective activity against palmitic acid-induced injury in mouse MIN6 cells assessed as increase in cell proliferation at 10 uM measured after 24 hrs by CCK8 assay; type: functional; summary of the method: as §2
MIN6 [8] = assay: Protective activity against palmitic acid-induced injury in mouse MIN6 cells assessed as increase in cell proliferation at 5 and 10 uM measured after 24 hrs by CCK8 assay relative to DMSO control; type: functional
Summary of the method: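 MIN6 mouse β cells grown in DMEM (25 mM glucose, 10% FBS, β-mercaptoethanol) on poly-L-lysine plates to 80−90% confluency, then exposed 24 h in serum-free DMEM to 0.4 mM palmitic acid (final) plus compound in 0.1% DMSO (final). CCK-8 absorbance read at 450 nm, with compound-only blanks. Proliferation change = (OD sample − OD model)/OD model × 100.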

SMILES	fold change (FC) (CHO [1])	Activity (CHO [2])	fold change (FC) (CHO [3])	Activity (MIN6 [4])	Activity (MIN6 [5])	Activity (MIN6 [6])	Activity (MIN6 [7])	fold change (FC) (MIN6 [8])
COc1cc(/C=C/C(=O)CC(=O)/C=C/c2ccc(O)c(OC)c2)ccc1O [CURCUMIN]	1.7							
CO[C@H]1C[C@H](O[C@H]2[C@@H](O)C[C@H](O[C@H]3CC[C@]4(C)[C@H]5C[C@@H](OC(=O)/C=C/C=C/c6ccccc6)[C@@]6(C)[C@](O)(CC[C@@]6(O)[C@H](C)O)[C@]5(O)C[C@@H](O)[C@@]4(O)C3)O[C@@H]2C)O[C@H](C)[C@H]1O[C@H]1C[C@@H](OC)[C@H](O)[C@@H](C)O1		Active	2.5					
C[C@H](O)[C@]1(O)CC[C@@]2(O)[C@]1(C)[C@H](OC(=O)/C=C/C=C/c1ccccc1)C[C@@H]1[C@@]3(C)CC[C@H](O)C[C@]3(O)[C@H](O)C[C@]12O				4.2%	Dose-dependent effect	-3.1%	8.8%	
CO[C@H]1C[C@H](O[C@H]2[C@@H](O)C[C@H](O[C@H]3CC[C@]4(C)[C@H]5C[C@@H](OC(=O)/C=C/C=C/c6ccccc6)[C@@]6(C)[C@](O)(CC[C@@]6(O)[C@H](C)O)[C@]5(O)C[C@@H](O)[C@@]4(O)C3)O[C@@H]2C)O[C@H](C)[C@H]1O		Active	2.1	81.7%	Dose-dependent effect	0.2%	87.7%	2
CO[C@H]1C[C@H](O[C@@H]2[C@@H](C)O[C@@H](O[C@H]3[C@@H](O)C[C@H](O[C@H]4CC[C@]5(C)[C@H]6C[C@@H](OC(=O)/C=C/C=C/c7ccccc7)[C@@]7(C)[C@](O)(CC[C@@]7(O)[C@H](C)O)[C@]6(O)C[C@@H](O)[C@@]5(O)C4)O[C@@H]3C)C[C@H]2OC)O[C@H](C)[C@H]1O[C@H]1C[C@@H](OC)[C@H](O)[C@@H](C)O1		Active	1.3					
C[C@H](O)[C@]1(O)CC[C@@]2(O)[C@]1(C)[C@H](OC(=O)/C=C/C=C/c1ccccc1)C[C@@H]1[C@@]3(C)CC[C@H](O[C@H]4C[C@H](O)[C@H](O)[C@@H](C)O4)C[C@]3(O)[C@H](O)C[C@]12O				4%	Dose-dependent effect	1.5%	11.2%	
CCCCCCCCCCCCCCCC(=O)N[C@@H](CCC(=O)NCCCC[C@H](NC(=O)[C@H](C)NC(=O)[C@H](C)NC(=O)[C@H](CCC(N)=O)NC(=O)CNC(=O)[C@H](CCC(=O)O)NC(=O)[C@H](CC(C)C)NC(=O)[C@H](Cc1ccc(O)cc1)NC(=O)[C@H](CO)NC(=O)[C@H](CO)NC(=O)[C@@H](NC(=O)[C@H](CC(=O)O)NC(=O)[C@H](CO)NC(=O)[C@@H](NC(=O)[C@H](Cc1ccccc1)NC(=O)[C@@H](NC(=O)CNC(=O)[C@H](CCC(=O)O)NC(=O)[C@H](C)NC(=O)[C@@H](N)Cc1cnc[nH]1)[C@@H](C)O)[C@@H](C)O)C(C)C)C(=O)N[C@@H](CCC(=O)O)C(=O)N[C@@H](Cc1ccccc1)C(=O)N[C@H](C(=O)N[C@@H](C)C(=O)N[C@@H](Cc1c[nH]c2ccccc12)C(=O)N[C@@H](CC(C)C)C(=O)N[C@H](C(=O)N[C@@H](CCCNC(=N)N)C(=O)NCC(=O)N[C@@H](CCCNC(=N)N)C(=O)NCC(=O)O)C(C)C)[C@@H](C)CC)C(=O)O [LIRAGLUTIDE]						19.1%		
CO[C@H]1C[C@H](O[C@H]2[C@@H](O)C[C@H](O[C@H]3CC[C@]4(C)[C@H]5C[C@@H](OC(=O)/C=C/C=C/c6ccccc6)[C@@]6(C)[C@](O)(CC[C@@]6(O)[C@H](C)O)[C@]5(O)C[C@H](O)[C@@]4(O)C3)O[C@@H]2C)O[C@H](C)[C@H]1O[C@H]1C[C@@H](OC)[C@H](O)[C@@H](C)O1		Active	3.1					
